Results gathered from unrelated publications.
Target: Serine/threonine-protein kinase pim-1 (PIM1, Homo sapiens, UniProt P11309)

| Compound | assay | conditions | quantity | value |
| --- | --- | --- | --- | --- |
| CN1CCN(C(=O)c2ccc(NC(=O)Nc3ccc(N(C)c4ccnc(Nc5ccc(CS(C)(=O)=O)cc5)n4)cc3)cc2)CC1 | binding | 1 µM | remaining binding | 100% |
| CC#CC(=O)N1CCC[C@H]1c1nc(-c2ccc(C(=O)Nc3ccccn3)cc2)c2c(N)nccn12 | enzyme activity, inhibitor | 1 µM | inhibition | 0% |
| C[C@H]1CC[C@H](n2c3cnccc3c3cnc(Nc4ccc5c(n4)CCN(C(=O)CO)C5)nc32)CC1 | cell-free assay | 1 µM | remaining signal | 59% |
| CC(=O)ON=C1C=CC(=C(C#N)c2ccccc2)C=C1 | enzyme activity, inhibitor, ADP detection | 20 µM | activity vs control | 102% |
| CC(C)S(=O)(=O)c1ccc2nccc(Nc3ccc4sc(C5CCCC5)nc4c3)c2c1 | enzyme activity, inhibitor | 1 µM | activity vs control | 101% |
| N#Cc1ccc(NC(=O)Nc2ccccc2)cc1 | cell-free assay, competition with immobilised ligand | 25 µM | remaining binding | 87% |
| C1=C/COCc2cc(ccc2OCCN2CCCC2)Nc2nccc(n2)-c2cccc(c2)COC/1 | binding | 0.1 µM | remaining binding | 100% |
| COc1ccc2oc(-c3ccc4nc(N)oc4c3)c/c(=N\c3ccccc3NC(=O)CCN)c2c1 | binding | 1 µM | remaining binding | 119% |
| C=CC(=O)N1CCC([C@@H]2CCNc3c(C(N)=O)c(-c4ccc(Oc5ccccc5)cc4)nn32)CC1 | enzyme activity, inhibitor | 1 µM | inhibition | 6% |
| C#Cc1cnc(Nc2ccnc(CO)c2)nc1Nc1ccccc1S(C)(=O)=NC#N (centres unmarked) | cell-free assay | 1 µM | remaining signal | 87% |
| CCCCC(=O)Nc1ccc(-c2ccc3ncn(CCC)c(=O)c3c2)cn1 | binding, competition with immobilised ligand | 0.5 µM | remaining binding | 100% |
